Laboratory results: ChEMBL document CHEMBL1127325, “Potent gastrin-releasing peptide (GRP) antagonists derived from GRP (19-27) with a C-terminal DPro psi [CH2NH]Phe-NH2 and N-terminal aromatic residues” (J Med Chem, 1994)
Where a SMILES comes first, the peptide text is derived from it. [ ]: non-standard residue; d: D form. The star is where a group is joined. ProΨ(CH2NH)PheNH2 = NC(=O)[C@H](Cc1ccccc1)NC[C@@H]1CCCN1*; dProψ(CH2NH)PheNH2 = NC(=O)[C@H](Cc1ccccc1)NC[C@H]1CCCN1*; X3 = NC(=O)[C@H](Cc1ccc(O)cc1)NC[C@H]1CCCN1*; Desaminotyrosyl = O=C(CCc1ccc(O)cc1)*; Hydrocinnamoyl = O=C(CCc1ccccc1)*; X9 = O=C(CCN1c2ccccc2Sc2ccccc21)*; X2 = O=C(Cc1ccccc1C(F)(F)F)*; Sar = CNCC(=O)O

Key:
[1] = molecular target: T1, Gastrin-releasing peptide receptor (Mus musculus, UniProt P21729); assay: Ability of peptide to inhibit binding of 10 pM [125I]gastrin releasing peptide to S-3T3 cell membrane.; assay type: cell-based
Procedure, shortened: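 Swiss 3T3 membranes (10 µg protein) incubated in triplicate with 10 pM [125I]GRP(1-27) in HEPES-KOH pH 6.8 (20 mM) with EGTA, MgCl2, BSA and protease inhibitors, 60 min at 37 °C with shaking. Terminated by filtration through PEI-pretreated GF/B filters, gamma counted. Nonspecific binding taken with 10 nM unlabeled GRP(1-27). IC50 for half-maximal inhibition of specific binding by Hill plot analysis.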

[2] = molecular target: T1, Gastrin-releasing peptide receptor; assay: The ability of the peptide to inhibit the binding of 50 pM [125I]gastrin releasing peptide to intact S-3T3 cells; assay type: cell-based
Procedure, shortened: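 Serially diluted peptides overlaid in triplicate on quiescent Swiss 3T3 monolayers (about 10^5 cells) with 50 pM [125I]GRP in maintenance medium, 30 min at 37 °C. Monolayers washed three times with chilled medium, solubilized, radioactivity counted. IC50 values reported.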

[3] = molecular target: Gastrin-releasing peptide receptor (Mus musculus) (UniProt P21729); assay: Inhibition of 6 nM bombesin induced [3H]thymidine incorporation measured in swiss 3T3 cells using a mitogenicity assay; assay type: functional, cell-based
Procedure, shortened: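 Density-arrested quiescent Swiss 3T3 monolayers treated in triplicate with test peptide (generally log dilutions) plus 6 nM bombesin for 18 h, then pulsed 2 h with 0.5 µCi [3H]thymidine per well. Cells washed with cold PBS, fixed in methanol/acetic acid, solubilized, scintillation counted. IC50 ± SEM over replicate trials; na means no activity at 10^-4 M.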

T1 sequence (P21729 whole entry): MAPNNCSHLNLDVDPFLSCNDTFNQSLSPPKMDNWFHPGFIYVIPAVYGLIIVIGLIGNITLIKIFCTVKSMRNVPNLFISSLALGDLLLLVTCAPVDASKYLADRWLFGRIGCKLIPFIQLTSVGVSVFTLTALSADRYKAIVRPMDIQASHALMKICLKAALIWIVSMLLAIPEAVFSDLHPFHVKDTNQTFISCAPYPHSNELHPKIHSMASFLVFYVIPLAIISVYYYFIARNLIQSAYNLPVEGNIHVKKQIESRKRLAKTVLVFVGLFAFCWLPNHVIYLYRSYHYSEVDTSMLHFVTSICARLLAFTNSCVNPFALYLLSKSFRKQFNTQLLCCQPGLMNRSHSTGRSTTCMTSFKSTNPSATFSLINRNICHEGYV
Gastrin-releasing peptide receptor (Mus musculus), sequence (P21729 whole entry): as above

| Compound | IC50 [1] | IC50 [2] | Activity [3] |
| --- | --- | --- | --- |
| CC(C)[C@H](NC(=O)[C@H](C)NC(=O)[C@H](Cc1c[nH]c2ccccc12)NC(=O)[C@H](Cc1cnc[nH]1)NC(=O)C[C@H](C)c1ccccc1)C(=O)N[C@H](C)C(=O)N[C@@H](Cc1cnc[nH]1)C(=O)N1CCC[C@@H]1CN[C@@H](Cc1ccccc1)C(N)=O | 0.21 nM | 10 nM | – |
| CC(C)[C@H](NC(=O)[C@H](C)NC(=O)[C@H](Cc1c[nH]c2ccccc12)NC(=O)[C@H](Cc1cnc[nH]1)NC(=O)C[C@@H](C)c1ccccc1)C(=O)N[C@H](C)C(=O)N[C@@H](Cc1cnc[nH]1)C(=O)N1CCC[C@@H]1CN[C@@H](Cc1ccccc1)C(N)=O | 0.49 nM | – | – |
| CC(C)[C@H](NC(=O)[C@H](C)NC(=O)[C@H](Cc1c[nH]c2ccccc12)NC(=O)[C@H](Cc1c[nH]cn1)NC(=O)[C@@H](N)Cc1ccc2ccccc2c1)C(=O)N[C@H](C)C(=O)N[C@@H](Cc1c[nH]cn1)C(=O)N1CCC[C@@H]1CN[C@@H](Cc1ccccc1)C(N)=O | 7.7 nM | – | 45 nM |
| CC(C)[C@H](NC(=O)[C@H](C)NC(=O)[C@H](Cc1c[nH]c2ccccc12)NC(=O)[C@H](Cc1cnc[nH]1)NC(=O)CCc1cccc(C(F)(F)F)c1)C(=O)N[C@H](C)C(=O)N[C@@H](Cc1cnc[nH]1)C(=O)N1CCC[C@@H]1CN[C@@H](Cc1ccccc1)C(N)=O | 0.16 nM | 10 nM | – |
| CC(C)[C@H](NC(=O)[C@H](C)NC(=O)[C@H](Cc1c[nH]c2ccccc12)NC(=O)[C@H](Cc1cnc[nH]1)NC(=O)CCc1ccccc1)C(=O)N[C@H](C)C(=O)N[C@@H](Cc1cnc[nH]1)C(=O)N1CCC[C@@H]1CN[C@H](Cc1ccc2ccccc2c1)C(N)=O | 2 nM | 5 nM | – |
| CC(C)[C@H](NC(=O)[C@H](C)NC(=O)[C@H](Cc1c[nH]c2ccccc12)NC(=O)[C@H](Cc1cnc[nH]1)NC(=O)C1CCc2ccccc2C1)C(=O)N[C@H](C)C(=O)N[C@@H](Cc1cnc[nH]1)C(=O)N1CCC[C@@H]1CN[C@@H](Cc1ccccc1)C(N)=O (some centres undefined) | 0.079 nM | 0.3 nM | – |
| CC(C)[C@H](NC(=O)[C@H](C)NC(=O)[C@H](Cc1c[nH]c2ccccc12)NC(=O)[C@H](Cc1cnc[nH]1)NC(=O)Cc1cccc(C(F)(F)F)c1)C(=O)N[C@H](C)C(=O)N[C@@H](Cc1cnc[nH]1)C(=O)N1CCC[C@@H]1CN[C@@H](Cc1ccccc1)C(N)=O | 8.4 nM | – | – |
| CC(C)[C@H](NC(=O)[C@H](C)NC(=O)[C@H](Cc1c[nH]c2ccccc12)NC(=O)[C@H](Cc1cnc[nH]1)NC(=O)c1cc2ccccc2cn1)C(=O)N[C@H](C)C(=O)N[C@@H](Cc1cnc[nH]1)C(=O)N1CCC[C@@H]1CN[C@@H](Cc1ccccc1)C(N)=O | 0.57 nM | – | – |
| CC(C)[C@H](NC(=O)[C@H](C)NC(=O)[C@H](Cc1c[nH]c2ccccc12)NC(=O)[C@H](Cc1cnc[nH]1)NC(=O)c1cccc2ccccc12)C(=O)N[C@H](C)C(=O)N[C@@H](Cc1cnc[nH]1)C(=O)N1CCC[C@@H]1CN[C@@H](Cc1ccccc1)C(N)=O | 0.05 nM | 0.001 nM | – |
| CC(C)[C@H](NC(=O)[C@H](C)NC(=O)[C@H](Cc1c[nH]c2ccccc12)NC(=O)[C@H](Cc1cnc[nH]1)NC(=O)Cc1ccc(C(F)(F)F)cc1)C(=O)N[C@H](C)C(=O)N[C@@H](Cc1cnc[nH]1)C(=O)N1CCC[C@@H]1CN[C@@H](Cc1ccccc1)C(N)=O | 3.7 nM | – | – |
| CC(C)[C@H](NC(=O)[C@H](C)NC(=O)[C@H](Cc1c[nH]c2ccccc12)NC(=O)[C@H](Cc1c[nH]cn1)NC(=O)C1CCc2ccccc2C1)C(=O)N[C@H](C)C(=O)N[C@@H](Cc1c[nH]cn1)C(=O)N1CCC[C@@H]1CN[C@@H](Cc1ccccc1)C(N)=O (some centres undefined) | – | – | 4 nM |
| CC(C)[C@H](NC(=O)[C@H](C)NC(=O)[C@H](Cc1c[nH]c2ccccc12)NC(=O)[C@H](Cc1c[nH]cn1)NC(=O)CCc1cccc(C(F)(F)F)c1)C(=O)N[C@H](C)C(=O)N[C@@H](Cc1c[nH]cn1)C(=O)N1CCC[C@@H]1CN[C@@H](Cc1ccccc1)C(N)=O | – | – | 0.35 nM |
| CC(C)[C@H](NC(=O)[C@H](C)NC(=O)[C@H](Cc1c[nH]c2ccccc12)NC(=O)[C@H](Cc1c[nH]cn1)NC(=O)CCc1ccccc1)C(=O)N[C@H](C)C(=O)N[C@@H](Cc1c[nH]cn1)C(=O)N1CCC[C@@H]1CN[C@@H](Cc1ccc2ccccc2c1)C(N)=O | – | – | 40 nM |
| CC(C)[C@H](NC(=O)[C@H](C)NC(=O)[C@H](Cc1c[nH]c2ccccc12)NC(=O)[C@H](Cc1c[nH]cn1)NC(=O)C[C@@H](C)c1ccccc1)C(=O)N[C@H](C)C(=O)N[C@@H](Cc1c[nH]cn1)C(=O)N1CCC[C@@H]1CN[C@@H](Cc1ccccc1)C(N)=O | – | – | 17 nM |
| CC(C)[C@H](NC(=O)[C@H](C)NC(=O)[C@H](Cc1c[nH]c2ccccc12)NC(=O)[C@H](Cc1c[nH]cn1)NC(=O)C[C@H](C)c1ccccc1)C(=O)N[C@H](C)C(=O)N[C@@H](Cc1c[nH]cn1)C(=O)N1CCC[C@@H]1CN[C@@H](Cc1ccccc1)C(N)=O | – | – | 0.16 nM |
| CC(C)[C@H](NC(=O)[C@H](C)NC(=O)[C@H](Cc1c[nH]c2ccccc12)NC(=O)[C@H](Cc1c[nH]cn1)NC(=O)Cc1ccc(C(F)(F)F)cc1)C(=O)N[C@H](C)C(=O)N[C@@H](Cc1c[nH]cn1)C(=O)N1CCC[C@@H]1CN[C@@H](Cc1ccccc1)C(N)=O | – | – | 200 nM |
| CC(C)[C@H](NC(=O)[C@H](C)NC(=O)[C@H](Cc1c[nH]c2ccccc12)NC(=O)[C@H](Cc1c[nH]cn1)NC(=O)Cc1cccc(C(F)(F)F)c1)C(=O)N[C@H](C)C(=O)N[C@@H](Cc1c[nH]cn1)C(=O)N1CCC[C@@H]1CN[C@@H](Cc1ccccc1)C(N)=O | – | – | 260 nM |
| CC(C)[C@H](NC(=O)[C@H](C)NC(=O)[C@H](Cc1c[nH]c2ccccc12)NC(=O)[C@H](Cc1c[nH]cn1)NC(=O)c1cc2ccccc2cn1)C(=O)N[C@H](C)C(=O)N[C@@H](Cc1c[nH]cn1)C(=O)N1CCC[C@@H]1CN[C@@H](Cc1ccccc1)C(N)=O | – | – | 4 nM |
| CC(C)[C@H](NC(=O)[C@H](C)NC(=O)[C@H](Cc1c[nH]c2ccccc12)NC(=O)[C@H](Cc1c[nH]cn1)NC(=O)c1cccc2ccccc12)C(=O)N[C@H](C)C(=O)N[C@@H](Cc1c[nH]cn1)C(=O)N1CCC[C@@H]1CN[C@@H](Cc1ccccc1)C(N)=O | – | – | 0.3 nM |
| CCCCC(NC[C@H]1CCCN1C(=O)[C@H](Cc1cccs1)NC(=O)[C@@H](C)NC(=O)[C@@H](NC(=O)[C@H](C)NC(=O)[C@H](Cc1c[nH]c2ccccc12)NC(=O)[C@H](Cc1c[nH]cn1)NC(=O)CCc1ccccc1)C(C)C)C(N)=O (some centres undefined) | – | – | 300 nM |
| CC(C)[C@H](NC(=O)[C@H](C)NC(=O)[C@H](Cc1c[nH]c2ccccc12)NC(=O)[C@H](Cc1c[nH]cn1)NC(=O)CCc1ccc(O)cc1)C(=O)N[C@H](C)C(=O)N[C@@H](Cc1c[nH]cn1)C(=O)N1CCC[C@@H]1CN[C@@H](Cc1ccccc1)C(N)=O (Desaminotyrosyl-HWAV[dA]H-{dProψ(CH2NH)PheNH2}) | – | – | 0.16 nM |
| CC(C)[C@H](NC(=O)[C@H](C)NC(=O)[C@H](Cc1c[nH]c2ccccc12)NC(=O)[C@H](Cc1c[nH]cn1)NC(=O)CCc1ccccc1)C(=O)N(C)CC(=O)N[C@@H](Cc1c[nH]cn1)C(=O)N1CCC[C@H]1CN[C@@H](Cc1ccccc1)C(N)=O (Hydrocinnamoyl-HWAV[Sar]H-{ProΨ(CH2NH)PheNH2}) | – | – | 0.43 nM |
| CC(C)[C@H](NC(=O)[C@H](C)NC(=O)[C@H](Cc1c[nH]c2ccccc12)NC(=O)[C@H](Cc1c[nH]cn1)NC(=O)CCc1ccccc1)C(=O)N[C@H](C)C(=O)N[C@@H](Cc1c[nH]cn1)C(=O)N1CCC[C@@H]1CN[C@@H](Cc1ccc(O)cc1)C(N)=O (Hydrocinnamoyl-HWAV[dA]H-X3) | 0.33 nM | – | 10 nM |
| CC(C)[C@H](NC(=O)[C@H](C)NC(=O)[C@H](Cc1c[nH]c2ccccc12)NC(=O)[C@H](Cc1c[nH]cn1)NC(=O)Cc1ccccc1C(F)(F)F)C(=O)N[C@H](C)C(=O)N[C@@H](Cc1c[nH]cn1)C(=O)N1CCC[C@@H]1CN[C@@H](Cc1ccccc1)C(N)=O (X2-HWAV[dA]H-{dProψ(CH2NH)PheNH2}) | 12 nM | – | 330 nM |
| CC(C)[C@H](NC(=O)[C@H](C)NC(=O)[C@H](Cc1c[nH]c2ccccc12)NC(=O)[C@H](Cc1c[nH]cn1)NC(=O)CCN1c2ccccc2Sc2ccccc21)C(=O)N[C@H](C)C(=O)N[C@@H](Cc1c[nH]cn1)C(=O)N1CCC[C@@H]1CN[C@@H](Cc1ccccc1)C(N)=O (X9-HWAV[dA]H-{dProψ(CH2NH)PheNH2}) | 1.9 nM | – | 29 nM |
| CC(NC(=O)[C@H](Cc1csc2ccccc12)NC(=O)[C@H](Cc1c[nH]cn1)NC(=O)CCc1ccccc1)C(=O)N[C@H](C(=O)NC(C)C(=O)N[C@@H](Cc1c[nH]cn1)C(=O)N1CCC[C@@H]1CN[C@@H](Cc1ccccc1)C(N)=O)C(C)C (stereo in doubt) | 0.75 nM | – | 430 nM |
| CC(C)[C@H](NC(=O)[C@H](C)NC(=O)[C@H](Cc1c[nH]c2ccccc12)NC(=O)[C@H](Cc1c[nH]cn1)NC(=O)CCc1ccccc1)C(=O)N[C@H](C)C(=O)N[C@@H](Cc1c[nH]cn1)C(=O)N1CCC[C@@H]1CNC(Cc1ccccc1)C(N)=O (stereo in doubt) | 0.038 nM | – | – |
| CC(NC(=O)[C@@H](NC[C@H](C)NC(=O)[C@H](Cc1c[nH]c2ccccc12)NC(=O)[C@H](Cc1c[nH]cn1)NC(=O)CCc1ccccc1)C(C)C)C(=O)N[C@@H](Cc1c[nH]cn1)C(=O)N1CCC[C@H]1CN[C@@H](Cc1ccccc1)C(N)=O (stereo in doubt) | > 10 nM | – | 47 nM |
